TRPC4 PAM: allosterically enhances the mouse TRPC4 cation channel; Q9QUQ5; hit rate 0.42% among 310,000; B-score at 10 µM; AID 2227; HEK293 TRPC4beta/mu-opioid, DAMGO EC20, Fluo-4 Ca2+ flux; active compounds read high;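 active = B-score of calcium response area above 5 SD of library B-scores, with initial fluorescence ratio within 5 SD of library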;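 note: B-score of integrated fluorescence ratio over time as area under calcium response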
Target sequence (Q9QUQ5 whole entry, looked up): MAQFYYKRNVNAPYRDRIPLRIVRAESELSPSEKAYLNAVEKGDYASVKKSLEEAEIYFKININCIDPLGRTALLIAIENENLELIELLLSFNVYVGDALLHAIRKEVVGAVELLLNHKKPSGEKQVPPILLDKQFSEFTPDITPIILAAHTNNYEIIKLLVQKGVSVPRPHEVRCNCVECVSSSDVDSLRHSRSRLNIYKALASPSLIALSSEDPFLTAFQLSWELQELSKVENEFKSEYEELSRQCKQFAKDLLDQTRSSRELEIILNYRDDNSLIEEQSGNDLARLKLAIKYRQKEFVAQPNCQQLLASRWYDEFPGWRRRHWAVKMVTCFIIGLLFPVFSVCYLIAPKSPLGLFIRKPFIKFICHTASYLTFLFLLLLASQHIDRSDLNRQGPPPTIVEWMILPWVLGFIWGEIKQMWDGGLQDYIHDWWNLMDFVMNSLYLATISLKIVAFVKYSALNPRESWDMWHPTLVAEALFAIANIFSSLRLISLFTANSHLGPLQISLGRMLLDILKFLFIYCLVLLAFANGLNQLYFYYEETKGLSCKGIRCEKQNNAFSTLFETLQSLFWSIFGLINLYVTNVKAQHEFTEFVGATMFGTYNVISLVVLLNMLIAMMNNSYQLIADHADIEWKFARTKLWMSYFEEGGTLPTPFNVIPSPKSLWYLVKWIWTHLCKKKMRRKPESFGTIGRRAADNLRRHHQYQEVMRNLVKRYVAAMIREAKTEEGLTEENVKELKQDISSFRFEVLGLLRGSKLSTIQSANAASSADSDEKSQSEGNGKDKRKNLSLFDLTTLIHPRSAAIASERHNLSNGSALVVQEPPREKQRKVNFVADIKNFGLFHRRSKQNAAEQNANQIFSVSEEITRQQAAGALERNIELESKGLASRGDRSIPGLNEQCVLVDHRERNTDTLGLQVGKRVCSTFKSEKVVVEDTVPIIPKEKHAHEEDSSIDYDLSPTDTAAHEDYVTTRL
TRPC6 act: mouse TRPC6 channel activation; Q61143; HEK293-TRPC6 membrane potential dye fluorescence; active compounds read high; B-score at 10 µM; hit rate 0.13% among 310,000; AID 2550;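 active = B-score of the integrated fluorescence ratio above library mean plus 3 SD, and starting fluorescence ratio within library mean plus 5 SD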;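 note: higher score means more depolarization so channel activation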
TRPC4 inh: inhibitors of mouse TRPC4 channel; HEK293 TRPC4beta/mu-opioid, DAMGO-evoked Fluo4 calcium flux; active compounds read low; hit rate 0.39% among 300,000; Q9QUQ5; B-score at 10 µM;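 active = B-score over 3 SD under the library average, no early fluorescence shift, positive overall ratio signal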
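Assay system: TRPC4beta/mu-opioid receptor HEK293 cell line; compound dosing: single concentration per test compound; detection: Fluo4 Ca2+ flux fluorescence; evaluation: per-well B score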
TRPC4 act: TRPC4 (mouse) channel activation; Q9QUQ5; HEK293 TRPC4beta/mu-opioid, Fluo4 calcium fluorescence; active compounds read high; B-score at 10 µM; hit rate 0.49% among 310,000; AID 2237;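 active = B-score above 5 SD of library B-scores, and initial fluorescence ratio not above library mean plus 5 SD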;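 note: positive B-score marks a calcium rise read as TRPC4 activation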
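Assay system: HEK293 cells stably co-expressing mouse TRPC4beta and mu-opioid receptor / Timing: Fluo4 dye loading 45 min at room temperature, 110 s recording / Signal: Fluo4 calcium-sensitive dye fluorescence, kinetic, 1 Hz baseline / Read-out: integrated baseline-normalised fluorescence ratio, converted to per-well B score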
TRPC6 inhibitor: blocks the mouse TRPC6 cation channel. HEK293-TRPC6, membrane potential dye, ACh-evoked depolarization; active compounds read low. B-score at 10 µM. hit rate 1.1% among 310,000;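 active = B-score under library mean minus 3 SD, initial fluorescence not abnormally high, positive integrated signal ratio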;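 note: B-score derived from integrated fluorescence ratio over the kinetic read; more negative B-score means stronger inhibition of depolarization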
TRPC4 sel inh 2: second selectivity test of TRPC6 inhibitors: effect on mouse TRPC4; shares compounds with TRPC6 inhibitor; HEK293 TRPC4/MOR, membrane potential dye fluorescence; channel activated by saturating DAMGO dose; inhibition, % at 10 µM; hit rate 42% among 920; AID 2776;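 active = compounds whose fluorescence signal differed from control wells by over 3 SD, either direction, in both duplicate plates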
TRPC4 spec: selectivity of TRPC6 inhibitors: effect on mouse TRPC4. shares compounds with TRPC6 inhibitor. HEK293 TRPC4/mu-opioid, membrane potential fluorescence. activity change, negative = inhibition, % at 10 µM. hit rate 61% among 920. AID 2777;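 active = rise or fall in signal beyond 3 SD of buffer-only wells in both replicate plates, either sign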;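 note: integrated kinetic ratio of fluorescence range over baseline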
HEK293 MPD ctr 2-1: second check of TRPC6 inhibitor effects in parental HEK293 cells | shares compounds with TRPC6 inhibitor | parental HEK293 membrane potential dye fluorescence; maximal acetylcholine challenge after compound addition | hit rate 31% among 920 | signal change vs control, % at 10 µM | AID 2779;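 active = membrane potential signal moving either way by over 3 SD of the maximum-effect control, in both duplicate plates, meaning non-specific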
HEK293 MPD ctr-1: checks TRPC6 inhibitor effects in parental HEK293 cells | shares compounds with TRPC6 inhibitor | parental HEK293 membrane potential dye fluorescence | membrane potential signal change, % at 10 µM | hit rate 60% among 920 | AID 2780;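 active = membrane potential signal shifting up or down by more than 3 SD of buffer-only wells, on both duplicate plates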
HEK293 MPD ctr-2: checks TRPC6 modulator effects in parental HEK293 cells | membrane potential dye fluorescence | shares compounds with TRPC6 inhibitor | membrane potential signal change, % at 10 µM | hit rate 51% among 2,400 | AID 488924;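 active = membrane potential signal moves up or down beyond 5 SD from buffer-only wells, on both duplicate plates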
HEK293 MPD ctr 2-2: second check of TRPC6 modulator effects in parental HEK293 cells | shares compounds with TRPC6 inhibitor | membrane potential dye fluorescence; after compound, maximal acetylcholine stimulation | inhibition, % at 10 µM | hit rate 14% among 2,400 | AID 488926;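 active = membrane potential signal drops by more than 5 SD from the mean control signal, in both duplicate plates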;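 note: plate controls were acetylcholine ECmax control wells for no effect and buffer only wells for full effect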
TRPC4/MOR mod: mouse TRPC4 off-target activity of TRPC6 modulators; shares compounds with TRPC6 inhibitor; HEK293 TRPC4/mu-opioid, membrane potential fluorescence; percent change from control (negative = decrease, positive = increase), % at 10 µM; hit rate 69% among 2,400; AID 488927;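 active = membrane potential signal moved up or down beyond 5 SD of buffer control wells, in both duplicate plates, actives on both sides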;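 note: plate controls were assay buffer wells for no effect and DAMGO maximal-effect wells for full effect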
TRPC4/MOR inh 2: mouse TRPC4 off-target activity of TRPC6 modulators, second screen | shares compounds with TRPC6 inhibitor | HEK293 TRPC4/mu-opioid, membrane potential dye fluorescence; stimulated with maximal-effect DAMGO | inhibition, % at 10 µM | hit rate 55% among 2,400;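 active = drop in membrane potential signal beyond 5 SD of the control wells in both duplicate plates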;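 note: TRPC4 counter screen for TRPC6 hits run under conditions tuned for TRPC6 not TRPC4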
TRPC6 block conf: confirmation of mouse TRPC6 inhibitors. shares compounds with TRPC6 inhibitor. HEK293-TRPC6, membrane potential dye, ACh-evoked depolarization. inhibition, % at 10 µM. hit rate 43% among 3,300;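 active = fluorescence ratio falls more than 5 SD below the full-stimulation control mean, in both duplicate runs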;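 note: integrated fluorescence ratio of peak minus minimum over baseline after agonist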
TRPC6 act confirm: mouse TRPC6 activator confirmation; AID 488961; hit rate 11% among 2,800; shares compounds with TRPC6 inhibitor; HEK293-TRPC6 membrane potential dye fluorescence, FDSS; activation, % at 10 µM;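 active = ratio signal rise beyond 5 SD above unstimulated control wells' mean, seen in both duplicate runs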;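 note: plate controls were buffer EC0 wells for no effect and acetylcholine ECmax response for full effect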
* marks the source's active call; other numbers are inactive results; i = inactive; / = no result shown; + = active, no number. Hits are enriched below; roughly 2.3% of the tested compounds scored in any of these assays.

SMILES	TRPC4 PAM	TRPC6 act	TRPC4 inh	TRPC4 act	TRPC6 inhibitor	HEK293 MPD ctr-2	HEK293 MPD ctr 2-2	TRPC4/MOR mod	TRPC4/MOR inh 2	TRPC6 block conf	TRPC6 act confirm	others
CC(C)c1ccc2c(c1)CCC1C(C)(CN)CCCC21C (stereo not drawn)	i	i	i	i	-6.4*	-82%*	i	-12%*	81%*	58%*	i
O=C(COC(=O)c1ccccc1C(=O)c1ccc(Cl)cc1)NCC1CCCO1 (stereo not drawn)	i	i	i	i	i	/	/	/	/	/	/
C/C(=N\NC(=O)c1ccccc1O)C1C(=O)c2ccccc2C1=O	i	i	i	i	-5.5*	i	i	-16%*	i	i	i
OCC1(CCOc2ccccc2)CCN(Cc2nc3ccc(F)cc3[nH]2)CC1	i	i	i	i	i	/	/	/	/	/	/
COc1cc2c(cc1OC)C(C(=O)NCc1cccnc1)C(c1cccnc1)N(C)C2=O (stereo not drawn)	i	i	i	i	i	/	/	/	/	/	/
OC[C@@H](O)[C@H](O)C(/C=N/Nc1ccccc1)=N\Nc1ccccc1	i	i	i	i	i	/	/	/	/	/	/
CNCCCOc1ccc(Cl)cc1C(C)(C)C	50*	i	i	i	-6*	i	i	i	i	i	i
CCOc1cc(CNCCO)cc(Br)c1OCc1ccccc1Cl	i	i	i	i	i	/	/	/	/	/	/
Cc1cccn2c(=O)c(C(=O)NCCCN3CC(C)CC(C)C3)c(O)nc12 (stereo not drawn)	i	i	i	73*	-5.1*	-140%*	i	i	i	i	i
CCOC(=O)c1nnn(-c2nc(N3CCCC3)nc(N3CCCC3)n2)c1-c1ccccc1	i	i	i	i	i	/	/	/	/	/	/
CN(C(=O)c1ccc(OC2CCN(CCc3ccccc3)CC2)cc1)C1CCOCC1	i	i	i	i	i	/	/	/	/	/	/
CC(=O)c1ccc(OCCCC(=O)N2CCN(S(=O)(=O)c3ccc(C(C)C)cc3)CC2)cc1	i	i	i	i	-9.2*	/	/	/	/	i	/	TRPC4 sel inh 2=i;TRPC4 spec=-0.4%*;HEK293 MPD ctr 2-1=i;HEK293 MPD ctr-1=1.7%*
O=C(CN1CCN(c2ccccc2O)CC1)Nc1cccnc1Cl	i	i	i	i	i	/	/	/	/	/	/
O=c1c2ccccc2sc2ccc(NCCCN3CCOCC3)cc12	i	34*	i	i	i	940%*	i	190%*	80%*	/	365%*
CN(C(=O)CCc1ccccc1F)C1CCCN(Cc2ccccc2F)C1 (stereo not drawn)	i	i	i	i	i	/	/	/	/	/	/
CCOC(=O)C1=NN(c2ccc(Cl)cc2)C(c2ccccc2)CC1=O (stereo not drawn)	i	i	i	i	-7.5*	/	/	/	/	i	i	TRPC4 sel inh 2=i;TRPC4 spec=i;HEK293 MPD ctr 2-1=i;HEK293 MPD ctr-1=i
CN1CCc2c(sc3c2C(=O)NC(/C=C\c2ccccc2)N3)C1 (stereo not drawn)	i	i	i	i	-5.7*	i	i	-14%*	63%*	58%*	i
Cc1ccc(-c2ccc(OC(=O)c3ccc(=O)[nH]c3)c(C)c2)cc1	i	i	i	i	-5.1*	i	i	i	i	i	i
CCOc1ccc(S(=O)(=O)N(CC(=O)N/N=C/c2ccc(-c3ccc([N+](=O)[O-])cc3)o2)c2ccccc2)cc1	i	i	i	i	-5.1*	i	i	i	i	i	/
Cc1ccc(C(C)C)c(OCC(=O)Nc2ccc3c(c2)nc(CCN2CCCCC2)n3C)c1	i	i	i	i	-6*	i	i	i	78%*	57%*	/
O=C(C[N+]1(CC#Cc2ccccc2)CCCCC1)c1ccccc1	i	i	i	i	i	/	/	/	/	/	/
COCCN(C(=O)Cn1nnc2ccccc21)C(C(=O)NC1CCCCC1)c1ccc(OC)cc1OC (stereo not drawn)	i	38*	i	i	i	818%*	173%*	163%*	i	/	354%*
Cc1cc(C(=O)N/N=C/c2c(C)[nH]n(-c3ccccc3)c2=O)n[nH]1	i	i	i	i	-7.9*	/	/	/	/	i	i	TRPC4 sel inh 2=i;TRPC4 spec=-23%*;HEK293 MPD ctr 2-1=i;HEK293 MPD ctr-1=-328%*
COc1cccc(CNC(=O)CSc2nnc3c(n2)[nH]c2ccc(C)cc23)c1	i	i	i	i	i	/	/	/	/	/	/
COc1ccc(-c2csc(N(CCCN(C)C)C(=O)c3ccccc3F)n2)cc1	i	i	i	i	-6.5*	i	i	i	85%*	51%*	i
CC(C)(C)c1ccc(CN2C(=O)CSC2=O)cc1	i	i	i	i	-5.2*	i	i	i	i	i	i
COc1ccccc1C1CCN(C(=O)c2ccccc2)CC1	i	i	i	i	i	/	/	/	/	/	/
Clc1ccc2nc(CN3CCCCC3)cn2c1	i	i	i	i	i	/	/	/	/	/	/
CCOc1ccc(OCC)c(NC(=O)c2nnn(CC(=O)Nc3cc(C)cc(C)c3)c2N)c1	i	i	i	i	i	/	/	/	/	/	/
CCC(=O)N1CCc2cc(S(=O)(=O)N3CCN(c4cc(C)ccc4C)CC3)ccc21	i	i	i	i	i	/	/	/	/	/	/

Screens (PubChem BioAssay)
